Screens: PubChem BioAssay, Johns Hopkins Ion Channel Center
Sampled rows, rich in hits. Any-hit rate of the full collection: about 3.5%.
RGS4 pot: RGS4 potentiators or activators, primary screen, cell-based, HEK293 M3R inducible RGS4, calcium flux. carbachol calcium flux Fluo4; hits give low values. B-score at 10 µM. hit rate 0.92% among 310,000;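 active = B-score of the integrated calcium signal more than 4 SD below the library mean, with starting fluorescence not abnormally high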;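 note: negative B-score means reduced calcium response which marks RGS4 activation or potentiation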
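System: HEK293 FlpIn-TREx cells, stable M3R, doxycycline-inducible RGS4. Timing: overnight RGS4 induction, 30 min dye load 37 °C, 20 min compound RT. Also added: carbachol, ECmax concentration. Measured by: Fluo4 fluorescence kinetic imaging of calcium. Evaluation: integrated calcium ratio converted to B score.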
MrgX1 antag: antagonists of human MrgX1 receptor, primary screen, HEK293 cells, Fluo-4 calcium flux. Mas-related G-protein coupled receptor member X1 (Homo sapiens), Q96LB2. BAM8-22 antagonism; hits give low values. B-score at 10 µM. hit rate 1.3% among 310,000;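 active = calcium-response B-score plate-corrected more than 3 library SD below zero, starting fluorescence within 5 deviations, no agonist response on first addition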;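 note: peak minus trough fluorescence over baseline after final BAM8-22 challenge near maximal dose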
Target sequence (Q96LB2 whole entry, looked up): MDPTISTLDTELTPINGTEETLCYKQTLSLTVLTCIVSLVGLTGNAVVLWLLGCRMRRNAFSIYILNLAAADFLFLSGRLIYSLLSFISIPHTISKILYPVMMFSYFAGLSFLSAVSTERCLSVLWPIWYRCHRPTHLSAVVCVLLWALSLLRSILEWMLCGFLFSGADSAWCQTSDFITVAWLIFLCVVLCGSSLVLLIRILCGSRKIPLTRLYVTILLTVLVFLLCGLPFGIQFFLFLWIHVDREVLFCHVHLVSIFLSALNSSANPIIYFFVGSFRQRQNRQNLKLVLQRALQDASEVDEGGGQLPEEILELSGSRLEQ
RGS4 block: RGS4 inhibitors, primary screen, cell-based, HEK293 M3R inducible RGS4, calcium flux; Fluo-4 calcium flux; hits give high values; triggered by carbachol at its EC20; Regulator of G-protein signaling 4 (Homo sapiens), P49798; hit rate 0.45% among 310,000; AID 463165, 2010; B-score at 10 µM;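 active = B-score, a plate-corrected calcium signal, over three deviations above library mean, with baseline fluorescence within five deviations of library mean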;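 note: RGS4 expression induced by doxycycline in cells with stable M3 receptor; B-score is computed from the integrated fluorescence ratio over baseline after carbachol; higher B-score means a larger calcium signal and so more RGS4 inhibition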
MrgX1 agonist: agonists of human MrgX1 receptor, primary screen, HEK293 cells, Fluo-4 calcium flux; Mas-related G-protein coupled receptor member X1 (Homo sapiens), Q96LB2; Fluo-4 calcium fluorescence, agonist mode; hits give high values; B-score at 10 µM; hit rate 0.44% among 310,000; AID 588627, 2011;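 active = calcium response B-score plate-corrected fluorescence ratio at least 3 library SD, with starting fluorescence B-score inside 5 SD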
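System: HEK293 cells stably expressing human MrgX1 receptor; Dosing: test compound in the initial addition of three; Schedule: overnight plating, then 30 min 37 °C plus 30 min room-temperature dye loading; Detection: kinetic calcium dye fluorescence, Fluo-4 NW; Controls: per-plate positive and negative controls for Z′ factor.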
MrgX1 PAM: positive allosteric modulators of MrgX1, primary screen, HEK293 cells, Fluo-4 calcium flux | Mas-related G-protein coupled receptor member X1 (Homo sapiens), Q96LB2 | FDSS; hits give high values | B-score at 10 µM | hit rate 0.63% among 310,000;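 active = plate-corrected calcium response at least 3 library SD above typical, normal starting fluorescence, not activating the receptor alone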;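 note: compound read alongside a low EC10 to EC30 dose of BAM8-22 agonist; peak minus trough fluorescence over baseline measured at the second addition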
RGS4 act valid: reduced carbachol calcium response, RGS4-induced M3R cells, confirmation, RGS4 activator project, cell-based, HEK293 M3R/RGS4 inducible, calcium flux, duplicate. carbachol calcium flux Fluo4. AID 602282, 2012. shares compounds with RGS4 pot. hit rate 89% among 1,100. inhibition, % at 10 µM;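 active = inhibition above 3 SD of the buffer control wells, cut at about 41% in these data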;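 note: signal is the integrated peak-minus-minimum Fluo4 fluorescence over baseline ratio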
RGS4 act ctr: activity in cells without induced RGS4 expression; inhibition, % at 10 µM; hit rate 82% among 1,100; shares compounds with RGS4 pot; HEK293 M3R non-induced RGS4, Fluo4 calcium flux; after carbachol challenge at its EC90;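 active = inhibition exceeding 3 SD of buffer-only control wells, cut at about 26% in these data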;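 note: percent drop in integrated peak-minus-baseline over baseline Fluo4 ratio after carbachol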
* = called active by the depositor; i = inactive; / = no result given.

SMILES	RGS4 pot	MrgX1 antag	RGS4 block	MrgX1 agonist	MrgX1 PAM	RGS4 act valid	RGS4 act ctr
Cc1ccc(CCC(=O)NCc2ccccc2)o1	-7.8*	i	i	i	i	0	0
CC(=O)c1cccc(NC(=O)COC(=O)c2n[nH]c3ccccc23)c1	i	i	i	i	i	/	/
COC(=O)c1ccc(CN2CCC(Oc3cccc(C(=O)N4CCCC4)c3)CC2)cc1	-8*	i	i	i	i	87*	59*
COc1ccc(NC(=O)CN(C)C(=O)c2cc(-c3ccncc3)nc3ccccc23)cc1	i	i	i	i	i	/	/
CCOC(=O)C1=C(C)NC(C)=C(C(=O)OCC)C1C(=O)OCC(=O)NC1(C#N)CCCCC1	-11*	i	i	i	i	46*	0
Cn1cccc1C(=O)OCC(=O)N1CC(=O)Nc2ccccc21	i	i	i	i	i	/	/
COc1cc(/C=C2\COC/C(=C\c3ccc(O)c(OC)c3)C2=O)ccc1O	i	i	i	i	i	/	/
COc1cccc(CNC(=O)C2CCN(S(=O)(=O)N3CCC(C)CC3)CC2)c1	i	i	i	i	i	/	/
C=CCOC(=O)C1=C(C)NC(SCC(N)=O)=C(C#N)C1c1ccc(C)cc1 (stereo not drawn)	i	i	i	i	i	/	/
CN(CCN(C)C(C)(C)C)C(=O)C(c1ccccc1)c1ccccc1	-12*	i	i	i	i	94*	75*
CCN1CCN(c2ncnc3scc(-c4ccc(C)c(C)c4)c23)CC1	-9.2*	i	i	i	i	92*	87*
CN(Cc1ccccc1)S(=O)(=O)c1ccc(Cl)c(C(=O)NCCCN2CCOCC2)c1	i	i	i	i	i	/	/
Cc1ccccc1Cc1c(C)nc2nc(SCC(=O)NCCCN3CCCCC3)nn2c1C	-9.6*	i	i	i	i	74*	43*
Cc1cc(C)cc(NC(=O)Nc2ccc3c(c2)N(C)C(=O)CS3)c1	i	i	i	i	i	/	/
OC(CN1CCN(C(c2ccccc2)c2ccccc2)CC1)c1ccc(Br)cc1 (stereo not drawn)	-13*	i	i	i	i	92*	79*
CSc1nnc(CSc2cc(C)nc(N(C)C)n2)o1	i	i	i	i	i	/	/
CCN(c1ccc(OC)cc1)S(=O)(=O)c1cc(-c2cc(C)no2)ccc1C(C)C	i	i	i	i	i	/	/
O=C(CN1C(=O)c2cccnc2Oc2ccc(Cl)cc21)NC1CCCC1	i	i	i	i	i	/	/
CCCCNc1nc(N(C)c2ccccc2)nc(-n2ccnc2)n1	i	i	i	i	i	/	/
Cc1ccc(C2N(c3ccccc3)C(=S)N3CCCN23)cc1 (stereo not drawn)	-11*	i	i	i	i	94*	91*
Cc1nc2ccc(Br)cc2c2c1CC(CO)O2 (stereo not drawn)	i	i	i	i	i	/	/
Cc1c(CC(=O)N2CCC(C(N)=O)CC2)c(=O)oc2cc3c(cc12)CCC1(CCCCC1)O3	-8.9*	i	i	i	i	92*	78*
N=C1C(c2nc3ccccc3s2)=C(O)CN1Cc1ccco1	i	i	i	i	i	/	/
Cn1c(=O)[nH]c2nnc(-c3ccc(Cl)c(Cl)c3)nc2c1=O	-8.9*	i	i	i	i	0	0
COC(=O)/C=C/c1cnc[nH]1	i	i	i	i	i	/	/
Cc1ccccc1Cn1ccc(=NCc2ccccc2)cc1	i	i	i	i	i	/	/
Cc1nc(N2CCN(c3ccccn3)CC2)c2c(C)c(C(=O)Nc3ccc(F)cc3F)sc2n1	-9*	i	i	i	i	80*	27*
